H9c2 protect: protects H9c2 cardiomyocytes from peroxide injury; H2O2 injury protection, ATPLite, 2 h; protection from H2O2 cell death, % at 20 µM; 0.63% of 360,000 active;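 active = compounds giving at least 50% protection of heart cells from peroxide-induced death in the single-dose screen, raw or plate-pattern-corrected value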;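 note: 0% = DMSO wells with peroxide and 100% = DMSO wells without peroxide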
SENP1 FRET inh: SENP1 (human) catalytic domain inhibition | Q9P0U3 | recombinant SENP1 catalytic domain, CyPet-SUMO1-YPet FRET cleavage | inhibition, % at 10 µM | 0.21% of 360,000 active;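 active = inhibition at least 30% at 10 µM, raw YFP signal under a set limit, fluorescence ratio 0.5 to 1.5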;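 note: 0% = enzyme with DMSO and 100% = no enzyme wells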
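material = recombinant human SENP1 catalytic domain, His6-tagged | quantity = 20 pM enzyme | reagent = 25 nM SUMO1 FRET substrate | compound dosing = 10 µM single point, 0.5% DMSO | timing = 50 min enzyme reaction, room temperature, light-protected | detection = FRET, CFP and YFP emission | control set = no-enzyme low, enzyme-DMSO high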
Arr AP2 block: inhibitors of human beta-arrestin and AP2 interaction. FITC-arrestin peptide / GST-AP2 beads, flow cytometry; AP2 beta2 appendage carries R879A mutation. AID 504490. inhibition, % at 10 µM. 0.31% of 340,000 active;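 active = inhibition above a set limit, near 3 SD of compounds lacking own fluorescence, cut at about 54% in these data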;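 note: plate controls were DMSO wells for no effect and 5 µM unlabelled arrestin peptide for full effect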
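Measured by: flow cytometry, FL1 (488/535 nm); Material: AP2 appendage R879A on GSH beads; Evaluation: percent response; Timing: pre-incubation 12 min, peptide binding 1 h, room temperature; Also added: 50 nM FITC-arrestin peptide; Medium: PBS with 0.05% Tween 20 and 0.1% BSA.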
FAS TE block: inhibitors of human fatty acid synthase thioesterase domain | P49327 | recombinant FAS-TE, OMFH fluorogenic substrate, fluorescence endpoint | inhibition, % at 15 µM | 0.67% of 360,000 active | AID 602261;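 active = compounds whose normalised, plate-corrected inhibition of enzyme fluorescence in the single-dose primary screen is 50% or more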;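 note: 0% = DMSO with enzyme and 100% = substrate without enzyme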
hiPSC survival: enhancers of human iPSC single-cell survival; hiPSC single-cell survival, ATPlite luminescence; 100% = ROCK inhibitor wells, 0% = DMSO; survival enhancement, % at 20 µM; 0.044% of 360,000 active; AID 602274; in the data active = survival enhancement above about 18%;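 note: cells exposed to compounds for 16 hours before the ATP read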
GRIN3A LBD mod: modulators (binders) of human NR3A ligand-binding domain. AID 1259313. NR3A LBD differential scanning fluorimetry, Tm shift; 0% = protein alone, 100% = glycine-bound protein. 2.5% of 340,000 active. Tm shift relative to glycine control, % at 25 µM;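 active = melting temperature shift of at least 10% of the positive control shift, at one fixed dose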
* marks the source's active call; other numbers are inactive results; / = no result shown. A selection: hits, their analogues and other compounds. The true share with any hit is near 4%.

SMILES | H9c2 protect | SENP1 FRET inh | Arr AP2 block | FAS TE block | hiPSC survival | GRIN3A LBD mod
O=C(Nc1ccccc1Cl)Oc1ccc(Cl)cc1Cl | -11 | 0 | -1 | 0 | 0 | 10*
CC(=O)Nc1ccc(S(=O)(=O)Nc2nc3ccccc3nc2-n2ccc(=NC(=O)c3ccccc3)cc2)cc1 | 2 | -34 | 10 | 1 | 0 | 25*
O=[N+]([O-])c1cc(C(F)(F)F)ccc1N1CCC(O)CC1 | -3 | 0 | 14 | 2 | 0 | -2
Oc1ccccc1N=Cc1c(O)ccc2oc3c(c12)CCCC3 | 7 | 23 | -8 | 11 | 0 | -1
O=C(/C=C/c1ccc(O)cc1)c1c(O)cc(O)cc1O | -2 | 2 | 13 | 0 | 1 | -4
COc1ccc(C(=O)NCC2CCCO2)cc1 (stereo not drawn) | 4 | 0 | 12 | -10 | 0 | 12*
CN1CCN(C(=O)C2Cc3c(-c4ccc5c(c4)OCO5)ccnc3O2)CC1 (stereo not drawn) | 0 | -2 | / | -10 | 3 | /
Cn1cncc1C#Cc1ccc2c(=O)c3ccccc3oc2c1 | 4 | -2 | 26 | -28 | 0 | -14
Cn1c(=O)c2c(nc(NCc3ccc4c(c3)OCO4)n2C)n(C)c1=O | 53* | 0 | 12 | -7 | -3 | 1
COc1ccc(Nc2nc(-c3ccccc3)c3ccccc3n2)cc1 | 1 | 0 | 2 | -2 | 4 | 1
O=C(c1nc2ccc(Cl)cn2c1CN1CCC[C@H]1CO)N1CCc2ccccc2C1 | 7 | -93 | / | -9 | 5 | /
CCS(=O)(=O)C(C)(CCl)C(=O)Nc1ccc(C(=O)OC)cc1 (stereo not drawn) | 1 | 2 | -18 | -4 | 0 | 12*
COc1cccc(S(=O)(=O)NCc2ccc(C(=O)Nc3cccc(Cl)c3)cc2)c1 | -20 | 0 | -8 | 27 | 3 | 15*
CCOc1ccc2[nH]c(C(=O)N/N=C/c3ccccc3OC)cc2c1 | 22 | -1 | 8 | 13 | 0 | -4
COC(=O)Nc1ccc(S(=O)(=O)N2CCC(C)CC2)cc1 | -4 | -1 | 5 | 6 | 0 | 13*
O=C(Nc1ccc(F)c(Cl)c1)Nc1csc2ccccc12 | -16 | 1 | 20 | 26 | 0 | 39*
CC1CCN(C(=O)CN2C(=O)COc3ccc(Cl)cc32)CC1 | 3 | 0 | -2 | 0 | 0 | 0
CC1(C)S[C@@H]2C(C(=O)OCc3ccccc3)NC(=O)N2C1C(=O)OCc1ccccc1 (stereo partly drawn) | -13 | 2 | -10 | 29 | -3 | 1
CC1(C(=O)Nc2ccc(Cl)cc2)Cc2c(-c3cccc(C(F)(F)F)c3)ccnc2O1 (stereo not drawn) | 1 | 1 | / | 22 | 5 | /
Cc1nonc1NC(=O)CSc1nc(C2CCCCC2)nc2ccccc12 | 2 | 1 | 8 | 13 | -1 | -6
Cc1cccc(OCc2nnc(N)s2)c1C | -8 | 2 | 5 | -6 | -2 | 12*
CC1(C)CC(=O)C=C(c2ccc(-c3cnc4ccccc4c3)cc2)C1=O | 0 | 2 | / | 13 | -4 | /
COC(=O)[C@@]12C[C@@H](CC(=O)NCC3CCCCC3)C(=O)N(Cc3ccco3)C1=CCC(C)(C)C2 | / | -6 | / | / | / | /
COc1ccc(NC(=O)Nc2ccc3c(c2)C(=O)N([C@H](C)CO)C[C@@H](C)[C@@H](CN(C)C(=O)C2CCCCC2)OCCCC[C@H](C)O3)cc1 | -2 | 1 | / | 2 | -2 | /
CC(=O)Nc1ccc(SC[C@H](Cc2ccccc2)N2CCN(CC(C)C)CCC2=O)cc1 | 9 | -5 | 6 | 1 | -2 | 0
SMILES | H9c2 protect | SENP1 FRET inh | Arr AP2 block | FAS TE block | hiPSC survival | GRIN3A LBD mod
Cc1cc(NC(=O)c2sc(Nc3ccc(F)c(Cl)c3)nc2N)no1 | -15 | 0 | 9 | 0 | 0 | 23*
Cc1ccc(NC(=S)NNC(=O)c2ccc(N3CCOCC3)c([N+](=O)[O-])c2)cc1Cl | 4 | 2 | 0 | 10 | -3 | 19*
COc1ccc(/C=N/Nc2nc(N)cc(Cl)n2)cc1OC | 41 | 1 | -1 | -6 | -1 | 12*
COc1cccc(NC(=O)Nc2ccncc2)c1 | 1 | 1 | 4 | -5 | 0 | 1
COc1cc(/C=C2\N=C(c3ccccc3)OC2=O)ccc1OCc1c(C)no[n+]1[O-] | 16 | -67 | 21 | 15 | -4 | 0
Cc1nc(Cl)cc(N/N=C/c2ccc(O)cc2)n1 | -6 | 0 | 10 | -1 | 0 | 26*
CN(C)CCNc1nc(Oc2ccccc2)c2sccc2n1 | 0 | -2 | / | -6 | -1 | /
CCN(CC)S(=O)(=O)c1ccc2oc(C(=O)NCC3COc4ccccc4O3)c(C)c2c1 (stereo not drawn) | 54* | 1 | 30 | -42 | -2 | -8
COc1ccccc1C(=O)N/N=C/c1ccc2c(c1)OCO2 | -8 | 0 | -5 | -2 | 0 | 0
CCCCNC(=O)Nc1ccccn1 | 6 | 4 | -7 | -9 | -1 | 12*
Cc1ccc(CNC(=O)c2ccc(N3CCC4(CC3)CC(c3cccc(Br)c3)=NO4)c(NC(=O)c3ccco3)c2)cc1 | -1 | -1 | 5 | 31 | -1 | 0
Cn1c(=O)c2cc(NC(=O)CCc3ccccc3)ccc2n1-c1ccccc1F | 2 | 1 | / | -2 | 3 | /
O=C(Nc1ccc(-c2nc3cc(Cl)ccc3c(=O)o2)cc1)c1ccco1 | 9 | 0 | -1 | 6 | -2 | 11*
COC(=O)c1ccc2nc(Nc3nc4c(F)cc(F)cc4s3)sc2c1 | -16 | -25 | 4 | 1 | 0 | 22*
Cc1sc(N=Nc2ccc(N(C)C)cc2)[n+]([O-])c1C | -7 | 4 | / | -2 | -2 | /
COc1c(C(=O)NNC(=O)c2ccccc2)csc1Br | -9 | 2 | -2 | -7 | 1 | 12*
Cc1cccc(C)c1Nc1nnc(SCC(=O)Nc2ncc(C(F)(F)F)cc2Cl)s1 | 0 | -4 | 16 | 21 | 0 | 12*
CC(C)(C)NC(=O)Cn1nnc(-c2ccccc2NC(=O)c2cnccn2)n1 | 9 | 2 | 19 | -3 | 22* | 5
C/C(=N/Nc1ccc(C(=O)c2c(C)cc3ccccn23)cc1[N+](=O)[O-])c1ccc(O)cc1 | -11 | 9 | 8 | 6 | 1 | 11*
O=C(c1ccc2c(c1)[nH]c(=S)n1c3ccccc3nc21)N1CCN(c2ncccn2)CC1 | -6 | -1 | -11 | 4 | -3 | 11*
CCOC(=O)c1[nH]c2ccc(OC)cc2c1NC(=S)N1CCN(c2cccc(Cl)c2)CC1 | 1 | 0 | 5 | 4 | -2 | 13*
CCN1C(=O)C(CC(=O)Nc2ccc(F)cc2)N(Cc2cccs2)C1=S (stereo not drawn) | -10 | 1 | -1 | 31 | -1 | 13*
COCCNC(=S)N(C)[C@H]1C[C@H]2c3cc(N4CCN(C)CC4)ccc3CCN2C(=O)[C@H]1[C@H](C)O | 14 | 0 | / | -8 | 5 | /
COCCNC(=O)COc1ncnc2ccc(Br)cc12 | 5 | 1 | 3 | -5 | 0 | 13*
